# In the library only some 3.7% were active in any assay of this set; here they are far more common.
# GASC-1 inh: inhibitors of GASC-1 histone demethylase, primary screen, biochemical, fluorescence, DELFIA europium; Lysine-specific demethylase 4C (Homo sapiens), Q9H3R0; GST-JMJD2C(1-420) H3K9me3 demethylation; inhibition, % at 2.35 µM; 0.069% of 330,000 active;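 active means more than half of a compound's replicate wells show inhibition beyond 50%, single wells judged on their own value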;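 further: signal counts dimethyl H3K9 product captured on neutravidin plate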
# SR-BI DiI inh: inhibitors of SR-BI mediated HDL lipid uptake, primary screen, ldlA[mSR-BI] cells, fluorescence, single point. Scavenger receptor class B member 1 (Mus musculus), Q61009. ldlA[mSR-BI] CHO cells, DiI-HDL uptake fluorescence, 3 h. inhibition, % at 12.5 µM. 0.96% of 320,000 active. AID 488896, 2010;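 active means mean replicate inhibition of at least 70% and a set share of replicates each scoring 70 or more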
# FXN GAA850 act: FXN promoter activators, primary screen, cell-based, luciferase luminescence, HEK293 lucGAA850. HEK293 lucGAA850 FXN promoter luciferase reporter, 24 h; percent of 10 µM SAHA response. activation, % at 6 µM. 0.56% of 360,000 active. AID 540364, 2011;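 active means activation above the average of all compounds screened plus 3 SD, cutoff fixed separately per campaign, cut at about 7.5% in these data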
# SR-BI DiI-HDL act: activators of SR-BI mediated DiI-HDL uptake, primary screen, ldlA[mSR-BI] CHO cells, DiI fluorescence | 3 h; 100 = double the neutral-control signal | activation, % at 12.5 µM | 0.096% of 320,000 active | AID 504775, 2011;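 active means mean replicate activation of at least 60% and every replicate at or above 60%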
#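 Material: SR-BI-overexpressing, LDLR-lacking CHO cells; schedule: compound exposure 3 h, 37 °C; reagent: DiI-labelled HDL at 10 µg/mL final; technique: bottom-read fluorescence, 550/595 nm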
# AHR act: AHR activators, primary screen, cell-based, luminescence, luciferase reporter, human; 2.5% of 320,000 active; AID 2796, 2010; activation, % at 5 µM; AHR-responsive luciferase reporter cells; Aryl hydrocarbon receptor (Homo sapiens), P35869; in the data active means activation above about 47%
# Target sequence (P35869 whole entry, looked up): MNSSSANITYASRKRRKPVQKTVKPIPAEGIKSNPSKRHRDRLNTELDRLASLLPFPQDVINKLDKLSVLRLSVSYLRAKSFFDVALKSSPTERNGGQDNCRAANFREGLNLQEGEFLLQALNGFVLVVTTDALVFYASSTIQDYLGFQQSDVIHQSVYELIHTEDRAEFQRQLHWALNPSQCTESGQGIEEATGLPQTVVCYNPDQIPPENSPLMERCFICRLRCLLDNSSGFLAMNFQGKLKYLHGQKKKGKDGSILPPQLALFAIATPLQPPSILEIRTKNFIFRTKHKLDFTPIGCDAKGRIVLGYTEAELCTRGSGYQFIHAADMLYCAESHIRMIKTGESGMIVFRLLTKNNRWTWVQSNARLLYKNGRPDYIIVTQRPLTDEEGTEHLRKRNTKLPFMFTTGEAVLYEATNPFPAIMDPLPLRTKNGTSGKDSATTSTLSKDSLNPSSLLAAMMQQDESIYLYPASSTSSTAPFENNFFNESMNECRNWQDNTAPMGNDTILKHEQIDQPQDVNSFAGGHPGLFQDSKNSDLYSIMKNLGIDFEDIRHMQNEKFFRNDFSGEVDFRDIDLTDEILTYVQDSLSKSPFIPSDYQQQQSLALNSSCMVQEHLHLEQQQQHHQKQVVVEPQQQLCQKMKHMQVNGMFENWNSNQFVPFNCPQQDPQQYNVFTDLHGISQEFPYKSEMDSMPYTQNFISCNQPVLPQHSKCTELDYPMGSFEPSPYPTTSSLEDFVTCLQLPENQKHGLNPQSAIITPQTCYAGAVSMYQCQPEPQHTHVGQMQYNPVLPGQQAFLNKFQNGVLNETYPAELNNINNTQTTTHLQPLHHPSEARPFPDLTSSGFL
# Numbers stand for hits; i = inactive; ? = inconclusive; nt = not tested or not shown.
SMILES,GASC-1 inh,SR-BI DiI inh,FXN GAA850 act,SR-BI DiI-HDL act,AHR act
Cc1ccccc1C(=O)Nc1nnc(SC(C)C)s1,i,i,i,i,i
O=C(CCCSc1nc2ccccc2s1)NCc1ccc2c(c1)OCO2,i,i,i,i,50
CCN1C(=C(C#N)C#N)C=Cc2cc(C)ccc21,i,i,i,i,i
Nc1ccccc1-c1nnc(-c2ccccc2N)n1N,i,i,i,i,48
Cc1ccc(NC2CCCN(C(=O)CCc3scnc3C)C2)cc1C (stereo not drawn),i,i,i,i,50
CC(=O)Nc1nnc(-c2ccco2)o1,i,i,i,i,i
Cc1ccc(S(=O)(=O)Nc2cccc(C(=O)NCCCn3ccnc3)c2)cc1F,?,i,i,i,i
CCc1nnc(NC(=O)c2oc3ccccc3c2COC(C)C)s1,i,i,i,i,74.4
CCOc1ccc(CC2S/C(=N/N=C/c3ccco3)NC2=O)cc1 (stereo not drawn),i,i,i,i,i
CCn1cc(CNC(=O)c2cc(-c3cc(OC)ccc3OC)nc3ccccc23)c(C)n1,i,78,i,i,i
COc1ccccc1NC(=O)[C@@H]1CCCN1S(=O)(=O)c1ccc(Cl)cc1,i,i,i,i,i
COc1ccc(COc2cc(-c3cccc(OC)c3)nc3ccc(NC(C)=O)cc23)cc1,i,i,i,i,i
COc1ccc(CCNC(=O)c2ccncc2)cc1OC,i,i,i,i,i
N=c1c2c3c(sc2ncn1Nc1ccccc1)CCC3,i,nt,i,nt,68.4
COc1ccc(COc2cc(-c3cccc(OC)c3)nc3ccc(N)cc23)cc1,i,i,i,i,i
CCOc1ccc(Oc2ccc(NC(=O)[C@@H](NC(N)=O)[C@@H](C)CC)cc2)cc1,i,i,i,i,i
Clc1ccc(-c2nc3cnccn3c2NC2CCCC2)cc1,i,?,i,i,51
O=C(COC(=O)COc1cccc(Br)c1)Nc1c(Cl)cccc1Cl,i,i,i,374,i
N#Cc1c(Cl)c(Cl)c2nnc(-c3ccc(Br)cc3)n2c1Cl,i,nt,nt,nt,55
Cc1cccc(NC(=O)c2cc(-c3ccc(C)s3)nc3ccccc23)n1,i,i,i,i,56
C=CCSc1n[nH]c2nc3c(c(=O)n12)C1(CCCC1)Cc1ccccc1-3,i,i,i,i,59
COc1ccc(C(=O)Nc2ccc(C(=O)NCCc3ccc(OC)c(OC)c3)cc2)cc1,i,79,i,i,i
CCOc1ccc(Nc2ncnc3ccc([N+](=O)[O-])cc23)cc1,i,i,i,i,50
CC(C)(C)c1ccc(OCC(=O)NCCN2CCOCC2)cc1,i,nt,i,nt,i
CCOc1ccc(NC(=O)CN(C)C(=O)CCCOc2ccc(Br)cc2)cc1OCC,i,82.8,i,i,i
SMILES,GASC-1 inh,SR-BI DiI inh,FXN GAA850 act,SR-BI DiI-HDL act,AHR act
COc1ccc(C(=O)NCCNc2nc3cc(C)c(C)cc3cc2C)cc1,i,i,i,i,62.7
CCCCn1c(-c2sccc2C)n[nH]c1=S,i,i,i,i,i
CCCCCCCCCCCCCCCC(=O)OC[C@H](COP(=O)([O-])OCC[N+](C)(C)C)OC(=O)CCCCCCCCCCCCCCC,i,nt,nt,nt,nt
C=CCn1c(N)c(-c2nc3ccccc3n2C)sc1=S,50,i,i,i,i
CCC/C=C/c1ccc(CN2C(CC(C)C)C(=O)N(Cc3cn(CCOCOC)nn3)CCS2(=O)=O)cc1 (stereo not drawn),nt,nt,i,nt,nt
COc1cc(C(=O)CCN2CCC(c3ccccc3)C2)cc(OC)c1OC (stereo not drawn),i,i,i,i,i
CCCCn1c(N)c(N(CCOC)C(=O)C2CCN(c3ncnc4sc(C)c(C)c34)CC2)c(=O)[nH]c1=O,i,i,i,i,i
CCOc1cc(/C=C/c2ccc3cccc([N+](=O)[O-])c3n2)ccc1OCC(=O)N(C)C,i,83,i,i,i
Fc1ccc(N=C2NN=C(c3cc(F)ccc3F)CS2)cc1,i,i,i,i,i
O=C(CSc1ccc2ccccc2n1)NCc1ccc2c(c1)OCO2,i,i,i,i,64
CSc1nnc2n(C)c3c(c(=O)n12)C1(CCCC1)Cc1ccccc1-3,i,i,i,i,i
COc1ccccc1N1CCN(CC(=O)NCC2CCCO2)CC1 (stereo not drawn),i,i,i,i,i
COc1ccc(-c2nc(SCC(=O)NCc3ccco3)c(-c3ccccc3)[nH]2)cc1OC,i,nt,i,nt,i
COc1cc(/C=N/NC(=O)c2cc3ccccc3cc2O)ccc1OCCN1CCCCC1,i,77.4,i,i,i
CCCOc1cccc(-c2cc(C(=O)NN)c3ccccc3n2)c1,i,84,i,i,i
CS(=O)(=O)N(CC(=O)Nc1c(F)cccc1F)c1ccc(C23CC4CC(CC(C4)C2)C3)cc1,i,i,i,i,i
Cc1ccc(C)c(NC(=O)C(Sc2nc3ccc(C)cc3[nH]2)c2ccccc2)c1 (stereo not drawn),i,i,i,?,i
CC(C)CCNC(=O)CCC(=O)NNc1nc2ccccc2c2nc(-c3ccccc3)nn12,i,i,i,i,i
CCOC(=O)C1CCCN(c2c(Nc3cc(C)cc(C)c3)c(=O)c2=O)C1 (stereo not drawn),i,i,i,i,i
Cc1nc2ccc(NC(=O)COc3ccccc3C)cc2s1,65,i,i,i,i
CC(=O)c1ccc(NC(=S)N2CCN(CCN3C(=O)c4cccc5cccc(c45)C3=O)CC2)cc1,i,i,i,i,122
CCc1ccccc1NC1=NCC(=O)N1Cc1ccc2c(c1)OCO2,i,i,i,i,i
COc1ccc2c(-c3ccc(SC)cc3)c(-c3ccc(S(C)(=O)=O)cc3)sc2c1,i,81.0,i,i,i
O=c1[nH]c(-c2cccnc2)nc2sc(-c3ccccc3)cc12,nt,i,i,i,75.0
C(=NN1CCCCCC1)c1ccccc1,nt,i,i,i,nt
SMILES,GASC-1 inh,SR-BI DiI inh,FXN GAA850 act,SR-BI DiI-HDL act,AHR act
O=C(N/N=C/c1cn(-c2ccccc2)nc1-c1ccc(F)cc1)c1ccc(Br)o1,i,87,i,i,i
COc1ccc(Nc2nc(-c3c[nH]c4ccccc34)cs2)cc1,i,i,i,i,76
Cc1cc(CN(C)C(=O)CC2C(=O)NCCN2Cc2ccc(-c3ccccc3)cc2)on1 (stereo not drawn),?,i,i,i,i
Cn1c(=N)n(CC(=O)c2cccs2)c2ccccc21,i,i,i,i,49
COCCn1c(-c2ccccc2)nc2oc3cc(OC)ccc3c(=O)c2c1=O,i,i,i,i,i
Cc1cccn2c(=O)c(C=O)c(N3CCN(C)CC3)nc12,i,i,i,i,i

# Screening data (PubChem)
